Compounds with a hit are over-represented: about 2.2% of the library has one in this group of screens.
Mcl1 Bid PPI: Mcl-1/Bid binding inhibitors, primary screen, biochemical, TR-FRET, 1536-well. TR-FRET Mcl-1/Bid-Dy647 peptide binding. hit rate 0.97% among 220,000. inhibition, % at 21.7 µM. AID 1021, 2008. Induced myeloid leukemia cell differentiation protein Mcl-1 (Homo sapiens), Q07820;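 active = compounds that cut the binding signal by more than half at the single screening dose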;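 also: His-tagged Mcl-1 with europium anti-His antibody binding Bid BH3 peptide; 0% = Mcl-1 plus peptide wells and 100% = peptide-only wells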
RBBP9 inhibitor: human RBBP9 inhibitors, primary screen, biochemical, fluorescence polarization, FP-Rh probe, HTS | Serine hydrolase RBBP9 (Homo sapiens), O75884 | recombinant RBBP9 | inhibition, % at 7.94 µM | hit rate 0.2% among 220,000 | AID 1515, 2009;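 active = inhibition above the campaign mean of all tested compounds plus 3 SD, cut at about 14% in these data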;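 also: plate controls were DMSO wells with RBBP9 for no effect and wells lacking RBBP9 protein for full effect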
Target sequence (O75884 whole entry, looked up): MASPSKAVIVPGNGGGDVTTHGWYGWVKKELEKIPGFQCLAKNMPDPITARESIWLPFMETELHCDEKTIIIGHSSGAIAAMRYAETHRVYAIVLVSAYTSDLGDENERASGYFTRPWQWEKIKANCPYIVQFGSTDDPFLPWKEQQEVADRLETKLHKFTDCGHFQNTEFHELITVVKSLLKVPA
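Material: RBBP9 protein. Amount: RBBP9 at 2.5 µM in dispensed solution, before mixing. Schedule: 30 min then 45 min, 25 °C. Medium: Tris buffer pH 8.0, NaCl, Pluronic. Measured by: fluorescence polarization. Measure: percent inhibition from mP, scaled between DMSO and no-protein wells. Replication: one well per compound.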
Bim-Mcl-1: inhibitors of Bim peptide binding to Mcl-1, primary screen, biochemical, bead-based flow cytometry, multiplex; Bim peptide-Mcl-1 binding; inhibition, % at 10 µM; hit rate 0.1% among 190,000; AID 1009, 2008; Induced myeloid leukemia cell differentiation protein Mcl-1 (Homo sapiens), Q07820; in the data active = inhibition above about 40%;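 also: 0% = no compound tracer wells and 100% = peptide blocker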
MCL1 BIM primary: inhibitors of MCL1 binding to BIM-BH3, primary screen, biochemical, fluorescence polarization | GST-MCL1 / FITC-Bim-BH3 fluorescence polarization | inhibition, % at 10.9 µM | hit rate 0.68% among 320,000;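 active = inhibition above the mean inhibition of all tested compounds plus 3 SD, set per campaign, cut at about 40% in these data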;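 also: 0% = DMSO wells and 100% = unlabeled Bim-BH3 peptide control; higher means more loss of mP so more displacement of Bim peptide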
EBV gp42 block: Epstein-Barr virus gp42 inhibitors, primary screen, biochemical, uHTS, fluorescence polarization | Fluorescence polarization binding assay, mP read-out | inhibition, % (tested at 21.74 µM) | Glycoprotein 42 (Epstein-Barr virus (strain AG876)), Q1HVG2 | hit rate 0.42% among 220,000; in the data active = inhibition above about 50%
Target sequence (Q1HVG2 whole entry, looked up): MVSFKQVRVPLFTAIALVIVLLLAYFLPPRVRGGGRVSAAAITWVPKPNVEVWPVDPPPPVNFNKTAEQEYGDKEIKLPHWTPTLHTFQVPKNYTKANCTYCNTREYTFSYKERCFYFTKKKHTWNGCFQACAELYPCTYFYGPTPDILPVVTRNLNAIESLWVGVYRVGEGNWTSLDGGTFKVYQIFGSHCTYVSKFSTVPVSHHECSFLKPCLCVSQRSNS
Mcl1-Noxa inh: Mcl-1/Noxa binding inhibitors, primary screen, biochemical, TR-FRET, 1536-well; Induced myeloid leukemia cell differentiation protein Mcl-1 (Homo sapiens), Q07820; TR-FRET Mcl-1/Noxa peptide binding, 2 h; inhibition, % at 21.7 µM; hit rate 1.5% among 220,000; AID 1022, 2008;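 active = compounds that cut the protein-peptide binding signal by more than 50% relative to plate controls in a single-dose test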;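 also: His-tagged Mcl-1 with rhodamine Noxa BH3 peptide and terbium anti-His antibody; 0% = Mcl-1 plus Noxa peptide wells and 100% = peptide-only wells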
RBBP9 inh conf: human RBBP9 inhibitors, retest, confirmation, biochemical, fluorescence polarization, FP-Rh probe, triplicate. shares compounds with RBBP9 inhibitor. recombinant RBBP9. inhibition, % at 7.94 µM. hit rate 36% among 410. AID 1537, 2009;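 active = inhibition above the hit cutoff derived for the primary screen, cut at about 15% in these data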;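 also: 0% = RBBP9 with DMSO and 100% = wells lacking RBBP9 protein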
* = called active by the depositor; · = not tested or not shown.

SMILES	Mcl1 Bid PPI	RBBP9 inhibitor	Bim-Mcl-1	MCL1 BIM primary	EBV gp42 block	Mcl1-Noxa inh	RBBP9 inh conf
Cc1ccc(CCP(=O)(O)CN2CCOCC2)cn1	-5	18*	-1	1	3	13	-2
CCOC(=O)Nc1ccc2c(c1)N(C(=O)CCN(C)C)c1ccccc1CC2	·	·	·	6	·	·	·
CC1CCCCC1NC(=O)c1ccc(S(=O)(=O)NCc2ccco2)cc1 (configuration not stated)	-13	18*	-5	5	-25	12	1
CCCC(=O)n1nc(-c2ccc(C)cc2)nc1NCc1ccco1	-12	17*	-3	-7	0	-3	9
COc1ccc(OC)c(CN2CCN(C(=O)CN3C(=O)NC4(CCCC4)C3=O)CC2)c1	·	·	·	-1	·	·	·
CCn1c(SCC(=O)c2ccccc2)nnc1-c1cccnc1	-7	15*	-2	-10	-10	11	5
COc1ccc(C2C(C#N)=C(N)Oc3c2c(C)nn3-c2ccccc2)cc1Cn1nc(C)c([N+](=O)[O-])c1C (configuration not stated)	-7	18*	-1	8	-4	19	5
CC1=NNC(=O)C1C(c1ccc(Cl)cc1)C(C#N)C#N (configuration not stated)	-32	22*	·	6	3	-4	-1
C/C(Cc1ccccc1)=N\NC(=O)CNC(=O)c1cccc(Cl)c1	-4	21*	·	7	-16	-14	-3
CCCCNC(=O)c1c(C)cc(=O)oc1C	-38	16*	-6	-2	-15	-5	-2
O=C(CSc1nc2ccsc2c(=O)n1Cc1ccc(C(=O)O)cc1)NCC1CCCO1 (configuration not stated)	18	-4	73*	4	4	14	·
COC(=O)c1ccc(N2C(=O)CC(N3CCN(c4ccccc4)CC3)C2=O)cc1 (configuration not stated)	·	21*	·	-6	·	·	10
O=C(CCS(=O)(=O)c1ccc(Br)s1)NC1CCCCCC1	78*	-2	-2	1	3	-8	·
Cc1ccc(S(=O)(=O)N(C)c2ccccc2)cc1	-6	14*	-2	-1	-14	5	-11
CN(CCCOc1ccccc1Br)Cc1ccccc1	-35	2	30	2	-7	-4	·
CCOC(=O)c1sc(=S)n(-c2ccc(F)c(F)c2)c1N	7	-8	-12	8	-13	14	·
COc1ccc(-c2csc(Nc3ccc(S(N)(=O)=O)cc3)n2)cc1OC	-30	-2	1	6	-9	51*	·
Brc1ccc(C2Nc3cccc4cccc(c34)N2)s1	-13	-2	0	5	-5	100*	·
O=C(Nc1nc2ccc(F)cc2s1)c1cccs1	-2	-3	-2	5	-6	2	·
Clc1cccc(Cl)c1CSc1nnc([C@@H]2CCCN2)o1	-6	-9	·	-1	-18	17	·
Cc1nc2scc(C)n2c(=O)c1S(=O)(=O)NCC1CCN(Cc2ccc(F)cc2)CC1	·	·	·	-2	·	·	·
CCCC(=O)Nc1nc(-c2ccc(Cl)s2)cs1	-16	-9	0	-1	6	11	·
COc1ccc2nc(-c3ccccc3)nc(SCC(=O)NCC3CCCO3)c2c1 (configuration not stated)	·	·	·	1	·	·	·
Cc1ccc(C(=O)O)cc1-c1ccc(/C=C2\SC(=O)N(CC(=O)Nc3ccccc3)C2=O)o1	-56	1	4	18	0	47	·
Cc1cnc([N+](=O)[O-])n1CCOC(=O)NC(=O)c1ccccc1Cl	-1	14*	0	-2	-12	-20	8
SMILES	Mcl1 Bid PPI	RBBP9 inhibitor	Bim-Mcl-1	MCL1 BIM primary	EBV gp42 block	Mcl1-Noxa inh	RBBP9 inh conf
COc1cc(CCC(=O)OCC(=O)Nc2ccc(C)cc2Cl)cc(OC)c1OC	·	·	·	-3	·	·	·
COc1ccccc1NC(=O)c1cc2cc(Br)ccc2cc1O	-34	19*	·	17	-6	88*	30*
Cn1c(Cc2ccc3c(c2)OCO3)nnc1SCC(=O)NC1CCCC1	-1	2	-3	8	-12	0	·
O=C1NC(=O)C(Cc2ccccc2)(c2cccnc2)N1 (configuration not stated)	0	3	·	-1	-16	-14	·
O=C(O)CC(C(=O)O)N1C(=O)/C(=C/c2ccc(-c3nc4ccccc4s3)o2)SC1=S (configuration not stated)	-19	-1	3	-16	-5	5	·
COc1ccc2[nH]c3c(NCCC4=CCCCC4)ncnc3c2c1	-17	15*	-3	·	-5	44	30*
O=C1Nc2ccc(F)cc2C12Nc1ccccc1-c1nnc(SCc3ccccc3F)nc1O2 (configuration not stated)	-1	-6	-2	2	14	22	·
CCc1nc2ccc(C(=O)Nc3ccc(NC(C)=O)cc3)cc2nc1CC	-22	-10	-2	-20	-31	31	·
CCOc1ccc(S(=O)(=O)Nc2nc3ccccc3nc2Nc2ccc(N3CCOCC3)cc2)cc1	-63	17*	1	1	-11	21	11
CC(C)(C)c1cc(C(=O)N/N=C/c2ccc(-c3ccccc3[N+](=O)[O-])o2)n[nH]1	·	·	·	42*	·	·	·
Cc1cc(/C=N/NC(=O)c2ccncc2)c(C)n1-c1ccccc1	-23	-2	-4	-2	2	18	·
Cc1nn(-c2ccccc2)c2c1C(c1ccccc1)C(C#N)=C(N)O2 (configuration not stated)	-2	16*	5	9	131*	23	8
CCc1ccccc1NC(=O)CSc1nnc(Cn2nnc3ccccc32)n1C	8	15*	0	7	-28	10	5
CC1Cc2cc(/C(O)=C3/C(=O)C(=O)N(CCCn4ccnc4)C3c3ccncc3)ccc2O1 (configuration not stated)	-105	14*	-2	-5	-13	11	4
Cc1ccc(Nc2nc(-c3ccc(O)c(O)c3)cs2)nc1	-12	22*	1	·	-9	54*	46*
CCCC(C(=O)NC(C)(C)C)N(CC1CCCO1)C(=O)CNS(=O)(=O)c1ccc(F)cc1 (configuration not stated)	·	·	·	4	·	·	·
CCn1ccnc1CN(C)C(=O)c1cc(COc2ccccc2SC)on1	·	·	·	12	·	·	·
COCCN1CC(C(=O)N2CCC(Oc3ccccc3OC)CC2)CCC1=O (configuration not stated)	·	·	·	0	·	·	·
COc1ccc(CNS(=O)(=O)c2ccc(Br)s2)cc1	·	·	·	-4	·	·	·
N[C@@H](Cc1cc(I)c(Oc2cc(I)c(O)c(I)c2)c(I)c1)C(=O)O	·	·	·	-14	·	·	·

Bioassay records (PubChem BioAssay)
